Active and inactive are the calls of the source. No cut-off for these calls is given here.
Columns and labels:
DNA [1] = experiment: Binding affinity at Escherichia coli pBR322 DNA assessed as unwinding of supercoiled DNA at 0.1 uM incubated for 10 mins in presence of human topoisomerase 1 by agarose gel based electrophoresis; assay type: nucleic-acid assay
In short: (§1)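 Intercalation assay with relaxed pBR322 (300 ng) and 2 units human Topo I in 50 mM Tris-HCl pH 7.5, 2.5 mM MgCl₂, 0.5 mM DTT and 50 µg/mL BSA, run 10 min at 37 °C. Stopped by phenol/chloroform/isoamyl alcohol extraction. Products run on 1.2% agarose in TAE, 2 V/cm for 15 h, then EtBr-stained. EtBr served as control; three independent experiments.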

MCF7 [2] = experiment: Induction of cell cycle arrest in human MCF7 cells assessed as accumulation of cells at G0/G1 phase at 0.1 uM after 48 hrs by flow cytometry (reference value: 51.7%); assay type: functional
In short: (§2)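 MCF-7 cells exposed continuously to vehicle or 0.1 µM drug for 12, 24 and 48 h. Cell cycle distribution was assessed by flow cytometry.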

ACHN = experiment: Antiproliferative activity against human ACHN cells assessed as cell viability measured after 4 days by MTT assay; assay type: functional, cell-based; settings: 96 h
In short: (§3)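 Leukemia/lymphoma cells (RPMI 1640, 10% FCS) resuspended at 1 × 10⁵ cells/mL with serial drug dilutions and read by MTT after 96 h at 37 °C. Solid-tumor cells (own media, 10% FCS) were seeded at 5 × 10⁴ cells/mL, allowed 16 h to adhere, then dosed and read by MTT 4 days later. IC50 was derived by linear regression of growth as % of untreated controls.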

MCF7 [3] = experiment: Induction of cell cycle arrest in human MCF7 cells assessed as accumulation of cells at S phase at 0.1 uM after 24 hrs by flow cytometry (reference value: 31.3%); assay type: functional; in short: as §2
MCF7 [4] = experiment: Induction of DNA damage in human MCF7 cells assessed as increase tail length at 10 uM after 24 hrs by comet assay (reference value: 8%); assay type: functional
In short: (§4)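 About 1 × 10⁵ MCF-7 cells seeded; after 24 h, drug added for 24 h, with 10 µM VP-16 as positive control. Alkaline comet assay: lysis 1 h at 4 °C at pH 10, unwinding at pH 13, then electrophoresis at 30 V for 15 min. Slides neutralized, PI-stained and imaged by fluorescence microscopy at 10×. Tail lengths were taken from randomly selected cells.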

[5] = molecular target: DNA topoisomerase 2-alpha (Homo sapiens) (UniProt P11388); experiment: Inhibition of human topoisomerase 2alpha mediated pBR322 DNA relaxation at 0.7 uM by agarose gel electrophoresis relative to control
Chain of DNA topoisomerase 2-alpha (Homo sapiens) (P11388 whole entry): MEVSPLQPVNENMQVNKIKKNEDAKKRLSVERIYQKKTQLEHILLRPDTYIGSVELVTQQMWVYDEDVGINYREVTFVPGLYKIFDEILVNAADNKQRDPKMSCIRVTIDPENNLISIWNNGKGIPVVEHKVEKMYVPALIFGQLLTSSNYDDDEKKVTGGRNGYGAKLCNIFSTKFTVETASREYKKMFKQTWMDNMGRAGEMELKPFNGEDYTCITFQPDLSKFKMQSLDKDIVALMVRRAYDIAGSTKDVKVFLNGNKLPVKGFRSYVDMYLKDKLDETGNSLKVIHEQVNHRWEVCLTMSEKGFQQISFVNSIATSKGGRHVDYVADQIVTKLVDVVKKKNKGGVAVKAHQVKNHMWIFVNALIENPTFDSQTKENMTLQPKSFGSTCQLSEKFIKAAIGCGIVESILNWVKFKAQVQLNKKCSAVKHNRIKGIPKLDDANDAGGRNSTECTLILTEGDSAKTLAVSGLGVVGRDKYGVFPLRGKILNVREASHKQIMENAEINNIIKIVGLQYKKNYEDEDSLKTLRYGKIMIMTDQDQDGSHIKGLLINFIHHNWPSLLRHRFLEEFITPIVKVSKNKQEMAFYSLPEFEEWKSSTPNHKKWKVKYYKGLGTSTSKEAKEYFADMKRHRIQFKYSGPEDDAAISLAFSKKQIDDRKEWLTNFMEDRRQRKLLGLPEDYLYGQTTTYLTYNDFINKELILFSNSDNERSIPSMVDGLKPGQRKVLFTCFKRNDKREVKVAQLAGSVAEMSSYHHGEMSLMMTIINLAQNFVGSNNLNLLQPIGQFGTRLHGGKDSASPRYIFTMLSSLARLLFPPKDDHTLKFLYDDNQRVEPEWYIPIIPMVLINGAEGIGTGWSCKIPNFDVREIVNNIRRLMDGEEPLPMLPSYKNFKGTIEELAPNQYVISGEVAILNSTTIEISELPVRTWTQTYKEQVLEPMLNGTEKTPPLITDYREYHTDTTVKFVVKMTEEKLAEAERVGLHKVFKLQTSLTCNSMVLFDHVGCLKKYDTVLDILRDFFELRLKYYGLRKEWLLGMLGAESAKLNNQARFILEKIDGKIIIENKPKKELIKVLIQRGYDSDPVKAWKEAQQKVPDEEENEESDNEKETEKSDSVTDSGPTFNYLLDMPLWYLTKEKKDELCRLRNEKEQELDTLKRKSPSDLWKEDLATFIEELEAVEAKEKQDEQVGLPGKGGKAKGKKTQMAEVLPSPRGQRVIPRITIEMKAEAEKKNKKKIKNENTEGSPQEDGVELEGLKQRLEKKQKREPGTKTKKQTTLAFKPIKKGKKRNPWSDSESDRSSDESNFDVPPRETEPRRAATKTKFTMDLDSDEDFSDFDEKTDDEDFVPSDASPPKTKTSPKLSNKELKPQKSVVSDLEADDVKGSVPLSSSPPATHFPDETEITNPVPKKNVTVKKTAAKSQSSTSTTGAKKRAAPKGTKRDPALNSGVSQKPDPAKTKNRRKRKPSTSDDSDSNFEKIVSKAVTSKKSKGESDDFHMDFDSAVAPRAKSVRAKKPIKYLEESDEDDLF

CCRF-CEM = experiment: Antiproliferative activity against human CCRF-CEM cells assessed as cell viability measured after 4 days by MTT assay; assay type: functional, cell-based; settings: 96 h; in short: as §3
MCF7 [6] = experiment: Induction of cell cycle arrest in human MCF7 cells assessed as accumulation of cells at G2/M phase at 0.1 uM after 48 hrs by flow cytometry (reference value: 17%); assay type: functional; in short: as §2
HT-29 = experiment: Antiproliferative activity against human HT-29 cells assessed as cell viability measured after 4 days by MTT assay; assay type: functional, cell-based; settings: HT-29, 96 h; in short: as §3
MCF7 [7] = experiment: Antiproliferative activity against human MCF7 cells assessed as cell viability measured after 4 days by MTT assay; assay type: functional, cell-based; settings: MCF7, 96 h; in short: as §3
[8] = molecular target: DNA topoisomerase 2-alpha (Homo sapiens) (UniProt P11388); experiment: Inhibition of human topoisomerase 2alpha mediated pBR322 DNA relaxation at 1.5 uM by agarose gel electrophoresis relative to control
Calf thymus DNA [9] = experiment: Binding affinity to calf thymus DNA assessed as lamda max by UV-vis spectroscopy; assay type: nucleic-acid assay; settings: Bos taurus
In short: (§5)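 ctDNA held at 0.2 mM in phosphate buffer pH 7 and titrated with drug from […]. UV-vis spectra recorded in a 1 cm quartz cuvette. Binding constant was taken by the mole-ratio method from optical density changes at 260 nm, using a double reciprocal plot.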

MCF7 [10] = experiment: Induction of DNA damage in human MCF7 cells assessed as increase tail length at 1 to 10 uM after 24 hrs by comet assay; assay type: functional, cell-based; settings: dose 1-10 µM; in short: as §4
SK-MEL-28 = experiment: Antiproliferative activity against human SKMEL-28 cells assessed as cell viability measured after 4 days by MTT assay; assay type: functional, cell-based; settings: SK-MEL-28, 96 h; in short: as §3
HeLa = experiment: Antiproliferative activity against human HeLa cells assessed as cell viability measured after 4 days by MTT assay; assay type: functional, cell-based; settings: 96 h
In short: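 Solid-tumor cells (own media, 10% FCS) were seeded at 5 × 10⁴ cells/mL, allowed 16 h to adhere, then dosed and read by MTT 4 days later. IC50 was derived by linear regression of growth as % of untreated controls.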

MT4 = experiment: Antiproliferative activity against human MT-4 cells assessed as cell viability measured after 4 days by MTT assay; assay type: functional, cell-based; settings: MT4, 96 h; in short: as §3
MCF7 [11] = experiment: Induction of cell cycle arrest in human MCF7 cells assessed as accumulation of cells at G0/G1 phase at 0.1 uM after 24 hrs by flow cytometry (reference value: 51.7%); assay type: functional; in short: as §2
G-361 = experiment: Antiproliferative activity against human G-361 cells assessed as cell viability measured after 4 days by MTT assay; assay type: functional, cell-based; settings: G-361, 96 h; in short: as §3
DNA [12] = experiment: Binding affinity at Escherichia coli pBR322 DNA assessed as unwinding of supercoiled DNA at 10 uM incubated for 10 mins in presence of human topoisomerase 1 by agarose gel based electrophoresis; assay type: nucleic-acid assay; in short: as §1
MCF7 [13] = experiment: Induction of cell cycle arrest in human MCF7 cells assessed as accumulation of cells at S phase at 0.1 uM after 48 hrs by flow cytometry (reference value: 31.3%); assay type: functional; in short: as §2
Calf thymus DNA [14] = experiment: Binding affinity to calf thymus DNA assessed as hypochromism by UV-vis spectroscopy; settings: Bos taurus
[15] = molecular target: DNA topoisomerase 2-beta (Homo sapiens) (UniProt Q02880); experiment: Poison activity at topo2beta (unknown origin) assessed as induction of accumulation of topo-2/DNA cleavage complex formation by agarose gel electrophoresis
Chain of DNA topoisomerase 2-beta (Homo sapiens) (Q02880 whole entry): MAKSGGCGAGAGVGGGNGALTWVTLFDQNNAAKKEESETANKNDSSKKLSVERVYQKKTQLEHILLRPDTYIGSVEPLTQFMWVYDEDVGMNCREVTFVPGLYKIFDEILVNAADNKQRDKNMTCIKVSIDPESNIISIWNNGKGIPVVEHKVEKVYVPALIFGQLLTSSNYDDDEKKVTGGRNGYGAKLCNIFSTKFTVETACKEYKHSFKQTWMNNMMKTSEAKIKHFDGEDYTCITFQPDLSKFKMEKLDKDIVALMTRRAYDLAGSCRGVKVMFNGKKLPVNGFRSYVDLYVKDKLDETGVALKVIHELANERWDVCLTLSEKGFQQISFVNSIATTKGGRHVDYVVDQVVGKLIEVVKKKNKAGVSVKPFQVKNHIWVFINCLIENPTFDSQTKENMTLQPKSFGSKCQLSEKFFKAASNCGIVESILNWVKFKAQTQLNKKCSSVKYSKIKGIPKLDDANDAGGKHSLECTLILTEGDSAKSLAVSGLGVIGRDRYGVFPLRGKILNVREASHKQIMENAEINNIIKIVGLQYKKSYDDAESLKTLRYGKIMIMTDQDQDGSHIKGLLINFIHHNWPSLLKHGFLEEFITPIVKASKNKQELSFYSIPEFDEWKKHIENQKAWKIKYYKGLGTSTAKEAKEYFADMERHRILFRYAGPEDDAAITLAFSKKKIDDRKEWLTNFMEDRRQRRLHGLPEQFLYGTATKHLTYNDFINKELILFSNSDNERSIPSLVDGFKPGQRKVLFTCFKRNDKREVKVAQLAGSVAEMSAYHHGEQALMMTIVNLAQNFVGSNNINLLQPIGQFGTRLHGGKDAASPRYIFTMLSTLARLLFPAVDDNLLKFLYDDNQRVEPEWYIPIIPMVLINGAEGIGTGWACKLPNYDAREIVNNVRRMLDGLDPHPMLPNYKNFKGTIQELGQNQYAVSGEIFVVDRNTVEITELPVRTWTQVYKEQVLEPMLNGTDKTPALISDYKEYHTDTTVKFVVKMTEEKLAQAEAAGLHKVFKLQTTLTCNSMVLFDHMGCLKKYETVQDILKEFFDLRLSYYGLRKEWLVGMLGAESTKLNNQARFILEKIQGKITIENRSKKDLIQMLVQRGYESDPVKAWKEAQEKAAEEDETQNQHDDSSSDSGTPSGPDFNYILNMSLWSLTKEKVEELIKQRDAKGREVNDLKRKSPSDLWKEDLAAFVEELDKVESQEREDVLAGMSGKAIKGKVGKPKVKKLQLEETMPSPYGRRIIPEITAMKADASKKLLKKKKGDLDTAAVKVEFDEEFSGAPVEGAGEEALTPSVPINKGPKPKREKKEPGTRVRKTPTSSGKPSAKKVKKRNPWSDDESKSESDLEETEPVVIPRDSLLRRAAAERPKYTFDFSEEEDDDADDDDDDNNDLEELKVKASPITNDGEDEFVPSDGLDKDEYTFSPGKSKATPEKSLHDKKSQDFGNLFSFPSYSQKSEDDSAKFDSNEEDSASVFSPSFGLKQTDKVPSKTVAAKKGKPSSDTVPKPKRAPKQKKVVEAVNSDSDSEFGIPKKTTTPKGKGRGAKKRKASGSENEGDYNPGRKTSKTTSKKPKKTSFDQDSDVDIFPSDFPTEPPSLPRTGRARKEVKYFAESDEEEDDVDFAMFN

MCF7 [16] = experiment: Induction of cell cycle arrest in human MCF7 cells assessed as accumulation of cells at G0/G1 phase at 0.1 uM after 12 hrs by flow cytometry (reference value: 51.7%); assay type: functional; in short: as §2
MCF7 [17] = experiment: Induction of DNA damage in human MCF7 cells assessed as increase in gammaH2AX foci at 5 to 10 uM measured after 0.5 to 3 hrs by Western blot analysis; assay type: functional, cell-based; settings: dose 5-10 µM, time 0.5-3 hrs
In short: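 MCF-7 cells were treated for 0.5, 1 and 3 h, washed with ice-cold PBS and lysed in RIPA buffer containing PMSF and protease inhibitors. Lysates run on SDS-PAGE, blotted to PVDF and probed for H2AX, with β-actin as loading control. Detection by HRP secondary antibody and enhanced chemiluminescence.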

[18] = molecular target: DNA topoisomerase 2-alpha (Homo sapiens) (UniProt P11388); experiment: Poison activity at human topo2alpha assessed as induction of accumulation of topo-2/DNA cleavage complex formation at 1 to 5 uM using […] plasmid incubated for 10 mins by agarose gel electrophoresis; settings: dose 1-5 µM
In short: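 Supercoiled pBR322 incubated with purified Topo IIα and drug for 10 min at 30 °C. Stopped with 0.35% SDS plus 0.3 mg/mL proteinase K (final), then 1 h at 56 °C. Products run on 1.2% agarose gels containing EtBr. Linear DNA quantified by gel densitometry; averages of three independent experiments.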

Calf thymus DNA [19] = experiment: Binding affinity to calf thymus DNA assessed as red shift by UV-vis spectroscopy; assay type: nucleic-acid assay; design: unit not given here; settings: Bos taurus; in short: as §5
CCRF-SB = experiment: Antiproliferative activity against human CCRF-SB cells assessed as cell viability measured after 4 days by MTT assay; assay type: functional, cell-based; settings: 96 h; in short: as §3
MCF7 [20] = experiment: Induction of cell cycle arrest in human MCF7 cells assessed as accumulation of cells at G2/M phase at 0.1 uM after 12 hrs by flow cytometry (reference value: 17%); assay type: functional; in short: as §2
MCF7 [21] = experiment: Induction of cell cycle arrest in human MCF7 cells assessed as accumulation of cells at G2/M phase at 0.1 uM after 24 hrs by flow cytometry (reference value: 17%); assay type: functional; in short: as §2
MCF7 [22] = experiment: Induction of cell cycle arrest in human MCF7 cells assessed as accumulation of cells at S phase at 0.1 uM after 12 hrs by flow cytometry (reference value: 31.3%); assay type: functional; in short: as §2
Calf thymus DNA [23] = experiment: Binding affinity to calf thymus DNA assessed as isosbestic point by UV-vis spectroscopy; assay type: nucleic-acid assay; settings: Bos taurus; in short: as §5

N[C@@H](CCCCNC(=O)c1ccc2nc3c4cccnc4c(=O)cc-3oc2c1)C(=O)O
Activity (DNA [1]): Active
Activity (MCF7 [2]): 42.5%
IC50 (ACHN): 5 nM
Activity (MCF7 [3]): 26%
Activity (MCF7 [4]): 50%
inhibition [5]: 50%
IC50 (CCRF-CEM): 3 nM
Activity (MCF7 [6]): 48.77%
IC50 (HT-29): 4 nM
IC50 (MCF7 [7]): 3 nM
inhibition [8]: 100%
Activity (Calf thymus DNA [9]): 443
Activity (MCF7 [10]): Active
IC50 (SK-MEL-28): 2 nM
IC50 (HeLa): 5 nM
IC50 (MT4): 6 nM
Activity (MCF7 [11]): 48%
IC50 (G-361): 6 nM
Activity (DNA [12]): Active
Activity (MCF7 [13]): 8.73%
Activity (Calf thymus DNA [14]): 58%
Activity [15]: inactive
Activity (MCF7 [16]): 51.71%
Activity (MCF7 [17]): Active
Activity [18]: Active
Activity (Calf thymus DNA [19]): 448
IC50 (CCRF-SB): 5 nM
Activity (MCF7 [20]): 17.8%
Activity (MCF7 [21]): 26%
Activity (MCF7 [22]): 30.5%
Activity (Calf thymus DNA [23]): 340 nm

From ChEMBL document CHEMBL4706487, “Antitumor agents 7. Synthesis, antiproliferative activity and molecular modeling of new l-lysine-conjugated pyridophenoxazinones as potent DNA-binding ligands and topoisomerase IIα inhibitors” (Eur J Med Chem, 2020)
